# PTEN del growth: PTEN-deleted cell growth suppression; HCT116 PTEN-null viability, CellTiter-Glo, 60 h; hits give low values; viability, % at 10 µM; 1.2% of 140,000 active;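 active means viability at or below a set limit, 4 SD under the median of all tested compounds, cut at about 3.7% in these data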;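 further: PTEN knockout HCT116 line with beta catenin targeted HCT116 as companion control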
# Lung fibro prol: blocks proliferation of human lung fibroblasts; LL 47 human lung fibroblast viability, ATP luminescence; hits give low values; viability, % at 10 µM; 1.1% of 85,000 active; AID 719;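 active means viability at or below 50% in the single dose screen; inactive means viability above 50%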;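 further: compound exposure lasted 72 h before the ATP readout; 100% = median luminescence of untreated cell-only wells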
#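 test system = LL 47 human lung fibroblasts | amount = 1,150 fibroblasts seeded per well | medium = 15% FBS in IMEM | times = overnight cell rest, 72 h compound treatment at 37 °C | measured by = CellTiter-Glo luminescence measuring cellular ATP | read-out = viability percentage against median untreated-cell control | benchmarks = cell-only wells, no compound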
# HCT116 bCat-KO: beta-catenin-lacking colon tumor cell growth suppression; HCT116 beta-catenin knockout viability, CellTiter-Glo, 60 h; hits give low values; viability, % at 10 µM; 1.5% of 140,000 active;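 active means viability at or under a set limit, the compound median less 4 SD, cut at about 6% in these data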;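 further: 0% = Hyamine 1622 control at 20 µM and 100% = untreated cell control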
# HUVEC prolif 384: human endothelial cell proliferation inhibition; HUVEC proliferation, CellTiter-Glo luminescence, 72 h; hits give low values; viability, % at 10 µM (by protocol); 1.1% of 86,000 active;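 active means viability at or below 30%; inactive means viability above 30%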;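 further: 100% = median luminescence of DMSO-only cell control wells on each plate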
# H69AR inhibit: blocks growth of human H69AR lung tumor cells; H69AR lung tumor viability, ATP luminescence, 72 h; hits give low values; viability, % at 10 µM; 6% of 85,000 active; AID 598;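 active means viability at or below 40%; inactive means viability above 40%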;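 further: multidrug resistant small cell line overexpressing MRP-1 efflux transporter; 100% = mean luminescence of untreated control wells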
# * = called active by the depositor; · = not tested or not shown. This excerpt belongs to a sample that is enriched for hits.
SMILES,PTEN del growth,Lung fibro prol,HCT116 bCat-KO,HUVEC prolif 384,H69AR inhibit
O=C(CSc1nnc(C2COc3ccccc3O2)o1)N1CCOCC1 (centres undefined),102,93,98,82,112
Cc1ccc(Nc2ncnc3sc(C)c(C)c23)cc1C,91,93,96,79,87
Cn1c(Cn2c(=O)sc3ccccc32)nnc1SCC(=O)N1CCCCCC1,96,97,95,98,102
CCOc1ccc(NS(=O)(=O)c2cc(NC(=O)CCS(=O)(=O)c3ccc(C)cc3)ccc2OC)cc1,59,·,64,·,·
Cn1ccnc1SCC(=O)Nc1ccc2nc(SCC(=O)NC3CC3)sc2c1,103,95,86,92,37*
COc1ccc(NS(=O)(=O)c2cc(C)ccc2NC(=O)c2cc(C)oc2C)cc1,12,55,11,39,29*
Cc1nn(-c2ccccc2)c(C)c1NC(=O)c1cccs1,100,101,87,106,98
CCN(CC(O)Cn1c2ccccc2c2ccccc21)S(=O)(=O)c1ccc(F)cc1 (centres undefined),79,95,75,81,18*
CCOCCCn1c(=N)c(C(=O)NCc2ccc3c(c2)OCO3)cc2c(=O)n3cccc(C)c3nc21,5,62,2.8*,78,55
CC(=O)NNC(=O)C(O)(c1ccccc1)c1ccccc1,96,·,109,·,·
CN1c2ccccc2C(C)(C)[C@]12C=Cc1cc(O)ccc1O2,31,88,30,49,8.6*
O=C(OCn1nnc2ccccc2c1=O)c1cccnc1,88,96,88,83,94
COc1cc([N+](=O)[O-])ccc1NC(=O)C[n+]1cccc(C)c1,92,·,94,·,·
Cc1[nH][nH]c(=O)c1C(c1cc([N+](=O)[O-])ccc1O)c1c(C)[nH][nH]c1=O,85,·,91,·,·
CCN(CC)S(=O)(=O)c1cccc(-c2nnc(SCc3nc4ccccc4s3)o2)c1,53,81,42,87,35*
CN(CCO)c1nc(N)c2c(N)nc3c(c2c1C#N)CC(=O)N3C1CCCC1,43,94,33,71,31*
FC(F)(F)c1cc(-c2ccco2)nc(N2CCN(c3ccccc3)CC2)n1,76,90,84,97,70
O=C(CCCOc1ccc(Cl)cc1Cl)N/N=C/c1ccccc1O,9,·,4.6*,·,·
CC(C)c1ccc(N2C(=O)CC(Sc3ncn[nH]3)C2=O)cc1 (centres undefined),90,104,100,99,83
O=C1C(Cl)=C(N2CCOCC2)C(=O)N1c1ccccc1Cl,91,·,97,101,28*
COc1cc(Nc2ccc(C)cc2)c([N+](=O)[O-])nc1[N+](=O)[O-],21,39*,23,42,6.2*
CCc1ccccc1NC(=O)c1onc(C)c1Cl,104,96,102,92,80
COC(=O)c1c(NC(=O)CSc2nc3ccccc3c(=O)n2-c2ccccc2)sc(C)c1C,54,·,57,·,·
CC(C)(C)c1csc(NC(=O)c2ccc(Cl)s2)n1,79,63,58,59,82
COc1ccc(NC2CS(=O)(=O)CC2NCc2ccccc2)cc1 (centres undefined),94,103,82,93,103
SMILES,PTEN del growth,Lung fibro prol,HCT116 bCat-KO,HUVEC prolif 384,H69AR inhibit
COc1ccc2cc3cc(C(=O)NCCN4CCN(c5ccccc5F)CC4)oc3nc2c1,26,94,34,53,75
Cc1ccc2[nH]c(=O)c(CN(CCCN3CCOCC3)C(=O)Nc3cccc(Cl)c3)cc2c1,33,64,40,8.5*,20*
CCOC(=O)c1cc(-c2ccncc2)nc2c1c(C)nn2C,48,57,44,46,33*
COc1ccc(-c2nn3c(-c4ccc(F)cc4)nnc3s2)cc1,94,95,96,107,70
CCOC(=O)c1cnc(-n2nc(C)cc2C)nc1NCc1ccccc1,15,73,9,70,2.4*
CC[C@H](C)[C@H](NC(=O)c1ccc(Cl)cc1)C(=O)OCC(=O)c1ccc2c(c1)NC(=O)CO2,93,21*,82,5.4*,2.6*
Cn1cnc2cc(NS(=O)(=O)c3ccc(Br)cc3)ccc21,61,85,67,98,39*
COC(=O)c1[nH]c2ccc(Br)cc2c1NC(=O)CN1CCN(C2CCCCC2)CC1,1.8*,16*,1.7*,5.7*,2.9*
CCOc1cc(NC(=O)c2ccco2)c(OCC)cc1NC(=O)Cc1cccc(OC)c1,108,97,95,91,74
CCc1ccc(N2C(=O)c3sc4nnc(-c5ccccc5)c(=O)n4c3C2=O)cc1,86,61,101,81,30*
Cc1ccsc1C(=O)Nc1ccc(F)c([N+](=O)[O-])c1,84,·,85,·,·
O=C(COC(=O)c1cc(-c2ccc(Cl)s2)nc2ccccc12)NCc1ccco1,62,95,53,64,27*
Cc1cc(N2CCCCC2)nc2ccc(NC(=O)CCC(=O)NCCC(C)C)cc12,89,96,88,81,97
CCc1cc2c(=O)[nH]c(-c3ccccn3)nc2s1,2.3*,·,2.5*,·,·
CCC(=O)N1c2ccc(S(=O)(=O)CCC(=O)NC3CCCC3)cc2CC1C (centres undefined),96,103,88,89,93
COc1ccc(N(CC(=O)Nc2nc3ccc(C)cc3s2)S(=O)(=O)c2c(C)nn(C)c2C)cc1,32,86,26,73,15*
CCOC(=O)COc1ccc(S(=O)(=O)N2CCc3ccccc3C2)cc1,88,61,87,6.2*,92
CCOc1ccc(-c2cc(NC(=O)Cn3ncc4c3-c3ccccc3OC4)on2)cc1OCC,91,94,82,50,30*
CSc1cccc(-n2cc(-c3ccc4c(c3)OCO4)[nH]c2=O)c1,22,70,21,52,25*
CCOC1(OCC)C(c2ccc(N)cc2)C(C#N)(C#N)C1(OCC)OCC (centres undefined),·,·,80,·,·
S=C(Nc1ccc(OCc2ccccc2)cc1)Nc1cccc(Cl)c1Cl,90,·,89,·,·
Brc1ccccc1OCCCn1cnc2ccccc21,·,94,93,16*,72
COc1ccc([N+](=O)[O-])cc1COc1cc(C)cc2oc(=O)cc(-c3ccccc3)c12,34,·,28,·,·
COc1ccc(OC)c(C(=O)c2ccc(C(=O)Nc3ccc4ccccc4c3)cc2)c1,86,·,92,·,·
Cc1cccc2cc(C(c3nnnn3Cc3ccccc3)N3CCCc4ccccc43)c(=O)[nH]c12 (centres undefined),2.7*,·,1.8*,·,·
CCN(CC(=O)c1c(N)n(C)c(=O)n(C)c1=O)c1cccc2ccccc12,61,·,65,·,·
Cc1ccc(S(=O)(=O)N2CCN=C2c2ccccc2)cc1C,78,94,86,87,99
N/C(Cc1ccc([N+](=O)[O-])cc1)=N\OC(=O)c1ccc(Br)cc1,87,·,97,·,·
